Tests used:
Hepatitis C virus [1] = assay: Antiviral activity against HCV1b infected in human HuH7 cells assessed as inhibition of viral replication by RT-PCR analysis; assay type: functional, organism-based, Hepacivirus hominis; settings: genotype 1b, Huh-7
Summary of the method: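 Huh7 cells carrying a subgenomic genotype 1b HCV replicon were treated with compound, and HCV RNA replication was measured. HCV RNA and ribosomal RNA were extracted and amplified together, and cytotoxicity in Huh7 was read at the same time. EC50 and EC90 came from dose–response curves of at least four concentrations, each run in triplicate, and are reported as means.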

PBMC = assay: Cytotoxicity against human PBMC after 3 days; assay type: cell-based; settings: 72 h
Summary of the method: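 CC50 was measured in human peripheral blood mononuclear (PBM) cells, the human T-cell-derived CEM line, and African green monkey kidney epithelial Vero cells. Dose–response was fitted from at least four concentrations, each run in triplicate and reported as the mean.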

Hepatitis C virus [2] = assay: Antiviral activity against HCV1b infected in human assessed as reduction of viral RNA level at 10 mg after 24 hrs; assay type: functional, Hepacivirus hominis, genotype 1b
Vero = assay: Cytotoxicity against african green monkey Vero cells after 3 days; assay type: cell-based; settings: chlorocebus sabaeus, 72 h
CCRF-CEM = assay: Cytotoxicity against human CEM cells after 3 days; assay type: cell-based; settings: 72 h
[3] = Therapeutic index, ratio of CC50 for human PBMC to EC50 for HCV1b
Summary of the method: (§1)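 The index is CC50/EC50. EC50 came from Huh7 cells carrying a subgenomic genotype 1b HCV replicon, with HCV RNA quantified by extraction and amplification alongside rRNA. CC50 was measured in PBM, CEM or Vero cells. Each dose–response used at least four concentrations in triplicate, and means were reported.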

[4] = Therapeutic index, ratio of CC50 for human CEM cells to EC50 for HCV1b; assay type: cell-based, CCRF-CEM; summary of the method: as §1
[5] = Therapeutic index, ratio of CC50 for african green monkey Vero cells to EC50 for HCV1b; assay type: cell-based; summary of the method: as §1

Row | Structure (SMILES) | EC50 (Hepatitis C virus [1]) [nM] | EC90 (Hepatitis C virus [1]) [nM] | CC50 (PBMC) [µM] | Activity (Hepatitis C virus [2]) [log10IU/ml] | CC50 (Vero) [µM] | CC50 (CCRF-CEM) [µM] | selectivity ratio [3] | selectivity ratio [4] | selectivity ratio [5]
1 | COC(=O)N[C@H](C(=O)N1CCC[C@H]1c1ncc(-c2ccc(-c3ccc(-c4cnc([C@@H]5CCCN5C(=O)[C@@H](NC(=O)OC)C(C)C)[nH]4)cc3)cc2)[nH]1)C(C)C | 0.0066 | 0.023 | 19 | > 3 | – | – | – | – | –
2 | COC(=O)N[C@H](C(=O)N1CCC[C@H]1c1ncc(-c2ccc(Oc3ccc(-c4cnc([C@@H]5CCCN5C(=O)[C@@H](NC(=O)OC)C(C)C)[nH]4)cc3)cc2)[nH]1)C(C)C | 30 | 90 | 16 | – | 19 | 16 | – | – | –
3 | COC(=O)N[C@H](C(=O)N1CCC[C@H]1c1ncc(-c2ccc(-c3cn(-c4ccc(-c5cnc([C@@H]6CCCN6C(=O)[C@@H](NC(=O)OC)C(C)C)[nH]5)cc4)nn3)cc2)[nH]1)C(C)C | 0.2 | 0.9 | 18 | – | 35 | 5 | – | – | –
4 | COC(=O)N[C@H](C(=O)N1CCC[C@H]1c1ncc(-c2ccc(-c3ccc(-c4ccc(-c5cnc([C@@H]6CCCN6C(=O)[C@@H](NC(=O)OC)C(C)C)[nH]5)cc4)s3)cc2)[nH]1)C(C)C | 0.1 | 0.3 | 26 | – | > 100 | 12 | – | – | –
5 | COC(=O)N[C@H](C(=O)N1CCC[C@H]1c1ncc(-c2ccc(-c3cccc(-c4ccc(-c5cnc([C@@H]6CCCN6C(=O)[C@@H](NC(=O)OC)C(C)C)[nH]5)cc4)c3)cc2)[nH]1)C(C)C | 0.8 | 2.9 | 18 | – | > 100 | 3 | – | – | –
6 | COC(=O)N[C@H](C(=O)N1CCC[C@H]1c1ncc(-c2ccc(-c3ccc(-c4cnc([C@@H]5CCCN5C(=O)[C@@H](NC(=O)OC)C(C)C)[nH]4)s3)cc2)[nH]1)C(C)C | 90.6 | > 100 | 93 | – | 99 | 48 | – | – | –
7 | COC(=O)N[C@H](C(=O)N1CCC[C@H]1c1ncc(-c2ccc(-c3ccc(-c4ccc(-c5cnc([C@@H]6CCCN6C(=O)[C@@H](NC(=O)OC)C(C)C)[nH]5)cc4)cc3)cc2)[nH]1)C(C)C | 0.026 | 0.09 | > 100 | – | > 100 | > 100 | > 4e+06 | > 4e+06 | > 4e+06
8 | COC(=O)N[C@H](C(=O)N1CCC[C@H]1c1ncc(-c2ccc(-c3ccc(-c4ccc(-c5cnc([C@@H]6CCCN6C(=O)[C@@H](NC(=O)OC)C(C)C)[nH]5)cn4)cc3)cc2)[nH]1)C(C)C | 0.2 | 0.7 | 5.5 | – | 29 | 31 | – | – | –
9 | COC(=O)N[C@H](C(=O)N1CCC[C@H]1c1ncc(-c2ccc(NS(=O)(=O)c3ccc(-c4cnc([C@@H]5CCCN5C(=O)[C@@H](NC(=O)OC)C(C)C)[nH]4)cc3)cc2)[nH]1)C(C)C | 100 | > 100 | 15 | – | > 100 | 13 | – | – | –
10 | COC(=O)N[C@H](C(=O)N1CCC[C@H]1c1ncc(-c2ccc(-c3ccc(-c4ccc(-c5ccc(-c6cnc([C@@H]7CCCN7C(=O)[C@@H](NC(=O)OC)C(C)C)[nH]6)cc5)cc4)cc3)cc2)[nH]1)C(C)C | 0.24 | 1 | > 100 | – | > 100 | > 100 | – | – | –
11 | COC(=O)N[C@H](C(=O)N1CCC[C@H]1c1ncc(-c2ccc(-c3cnc([C@@H]4CCCN4C(=O)[C@@H](NC(=O)OC)C(C)C)[nH]3)cc2)[nH]1)C(C)C | > 1 | – | > 100 | – | > 100 | > 100 | – | – | –
12 | COC(=O)N[C@H](C(=O)N1CCC[C@H]1c1ncc(-c2ccc(-c3ccc(-c4ccc(-c5cnc([C@@H]6CCCN6C(=O)[C@@H](NC(=O)OC)C(C)C)[nH]5)cc4)nc3)cc2)[nH]1)C(C)C | 0.026 | 0.068 | 3.9 | – | 6.5 | 2.3 | – | – | –

Reference: ChEMBL document CHEMBL2021872, “Synthesis and biological evaluation of new potent and selective HCV NS5A inhibitors” (Bioorg Med Chem Lett, 2012)
